The record followed here is ChEMBL document CHEMBL4138156, “Indole and Benzimidazole Bichalcophenes: Synthesis, DNA Binding and Antiparasitic Activity” (Eur J Med Chem, 2018).

Calls of active or inactive are those of the source. The calls are words filed in the database; no cut-off is given here.

The test system of data set [1] is Poly(dA-dT)oligonucleotide. Nature of the data set: Binding affinity to poly(dA-dT)n DNA (unknown origin) assessed as change in melting temperature at 0.3 molar ratio of compound:DNA by spectrophotometric analysis. It is filed as nucleic-acid assay. Summed up:
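UV thermal melting of poly(dA-dT) in CAC 10 buffer (10 mM cacodylic acid, 1 mM EDTA, 100 mM NaCl, NaOH to pH 7.0) was run in 1 cm quartz cuvettes, ramping at 0.5 °C/min. DNA concentration was set from A260, with 0.3 mol compound per mol DNA and DNA alone as control. ΔTm was taken from the peak of the first-derivative (dA/dT) curves.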

A short description of data set [2]: Binding affinity to poly(dA).poly(dT) DNA minor groove (unknown origin) assessed as positive induced CD signal at DNA:compound molar ratio of 20:2 to 20:10 by CD spectra analysis. It is filed as nucleic-acid assay. In outline: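 Poly(dA).poly(dT) at 20 μM was titrated with compound at 25 °C in 10 mM MES, 100 mM NaCl, 1 mM EDTA, pH 7.4. CD spectra were recorded at different compound-to-DNA ratios.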

Data set [3] deals with Trypanosoma brucei rhodesiense. The data set is described as follows: Antiprotozoal activity against bloodstream forms of Trypanosoma brucei rhodesiense STIB900 infected in NMR1 mouse at 5 mg/kg, ip administered daily for 4 consecutive days starting from day 3 to 6 post infection. It is filed as functional. In outline: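 STIB900 acute-stage mouse infection model for T. b. rhodesiense (mimics acute African sleeping sickness). Dosing was 4 × 5 mg/kg i.p. The outcome was scored as cure of infected mice.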

The nature of data set [4]: Selectivity index, ratio of IC50 for rat L6 cells to IC50 for Plasmodium falciparum K1 infected in human erythrocytes. It is filed as toxicity, cell-based. As to conditions: read-out: Ratio IC50. In outline: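 Ratio of IC50 in cultured L6 rat myoblast cells (cytotoxicity) to IC50 in an in vitro viability assay against chloroquine-resistant P. falciparum strain K1. P. falciparum IC50 values are the average of duplicate determinations.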

By ΔTm is commonly meant the change in melting temperature against a reference sample. On to `N=C(N)c1ccc2nc(-c3ccc(-c4ccc(C(=N)N)s4)s3)[nH]c2c1`, for which the ΔTm in data set [1] is over 30 °C. Further, the outcome in data set [2] was Active.

Consider `N=C(N)c1ccc2cc(-c3ccc(-c4ccc(C(=N)N)s4)o3)[nH]c2c1`, for which, in data set [1], the ΔTm is over 30 °C. Also, the result in data set [3] was inactive.

`N=C(N)c1ccc2nc(-c3ccc(-c4ccc(C(=N)N)o4)o3)[nH]c2c1`: in data set [2], the outcome was Active.

For `N=C(N)c1ccc2cc(-c3ccc(-c4ccc(C(=N)N)s4)s3)[nH]c2c1`, the shift in melting temperature (ΔTm) in data set [1] is over 30 °C. Further, in data set [3], the result was inactive. Moreover, the outcome in data set [2] was Active.

Take `N=C(N)c1ccc2cc(-c3ccc(-c4ccc(C(=N)N)o4)o3)[nH]c2c1`: in data set [4], the selectivity ratio turned out to be 1000. Besides, the result in data set [3] was inactive. Moreover, in data set [2], the result was Active.

For `N=C(N)c1ccc2nc(-c3ccc(-c4ccc(C(=N)N)s4)o3)[nH]c2c1`, the result in data set [2] was Active.
